Values after ≈ are worked out from the molar mass of the structure shown.
Columns and labels:
[1] = system: Mycobacterium tuberculosis; test: Antitubercular activity against Mycobacterium tuberculosis H37Rv ATCC 27294 in 7H9/ADC/Tween medium after 2 weeks by broth microdilution method; format: functional; details: H37Rv ATCC 27294, 336 h
Outline: (§1)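 Two-fold serial dilutions from DMSO stocks added to medium; equal volume of H37Rv diluted to 10,000 cells/mL in the same medium. DMSO-only wells; isoniazid positive control. 37 °C; growth read by inverted enlarging mirror. Quadruplicate. MIC = lowest concentration completely inhibiting growth.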

[2] = system: Mycobacterium tuberculosis; test: Antitubercular activity against Mycobacterium tuberculosis H37Rv ATCC 27294 in GAST/Fe medium after 2 weeks by broth microdilution method; format: functional; details: H37Rv ATCC 27294, 336 h; outline: as §1
[3] = system: Mycobacterium tuberculosis; test: Antitubercular activity against Mycobacterium tuberculosis H37Rv ATCC 27294 in GAST/Fe medium after 1 week by broth microdilution method; format: functional; details: H37Rv ATCC 27294, 168 h; outline: as §1
[4] = system: Mycobacterium tuberculosis; test: Antitubercular activity against Mycobacterium tuberculosis H37Rv ATCC 27294 in 7H9/ADC/Tween medium after 1 week by broth microdilution method; format: functional; details: H37Rv ATCC 27294, 168 h; outline: as §1
[5] = Cytotoxicity against African green monkey Vero cells assessed as survival at 25 ug/ml after 48 hrs by Cell-Titre Blue assay; format: cell-based; details: chlorocebus sabaeus, read-out: Survival
Outline: (§2)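 Vero cells in DMEM with 10% FBS, seeded at 20,000 cells/well and left to adhere overnight at 37 °C, 5% CO2. Medium then replaced with fresh medium containing compound, 48 h. Cell-Titer Blue added for a further 2 h; OD read at 560 nm. % survival = OD test/OD of DMSO-medium control ×100.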

[6] = Cytotoxicity against African green monkey Vero cells assessed as survival at 50 ug/ml after 48 hrs by Cell-Titre Blue assay; format: cell-based; details: chlorocebus sabaeus, read-out: Survival; outline: as §2

| SMILES | MIC [1] [µg/mL] | MIC [2] [µg/mL] | MIC [3] [µg/mL] | MIC [4] [µg/mL] | viability at 48 h, 25 ug/ml [5] [%] | viability at 48 h, 50 ug/ml [6] [%] |
| --- | --- | --- | --- | --- | --- | --- |
| COc1ccc([C@@H]2C(O)=C3Nc4ccccc4N3CN2c2ccc(OC)cc2)cc1 | ≥ 100 | 75 (≈ 187 µM) | 50 (≈ 125 µM) | 100 (≈ 249 µM) | – | – |
| OC1=C2Nc3ccccc3N2CN(c2ccc(Br)cc2)[C@@H]1c1ccc(O)cc1 | > 100 | 75 (≈ 172 µM) | 75 (≈ 172 µM) | ≥ 100 | – | – |
| OC1=C2Nc3ccccc3N2CN(c2cc(Cl)cc(Cl)c2)[C@@H]1c1ccc(Cl)cc1 | ≥ 100 | 50 (≈ 112 µM) | 37 (≈ 83.2 µM) | 100 (≈ 225 µM) | 63 | 69 |
| OC1=C2Nc3ccccc3N2CN(c2c(Cl)cccc2Cl)[C@@H]1c1cccc(O)c1 | 50 (≈ 117 µM) | 9.4 (≈ 22.1 µM) | 6.25 (≈ 14.7 µM) | 37 (≈ 86.8 µM) | 63 | 61 |
| NNC(=O)c1ccncc1 [ISONIAZID] | 0.02 (≈ 0.146 µM) | 0.02 (≈ 0.146 µM) | 0.02 (≈ 0.146 µM) | 0.02 (≈ 0.146 µM) | 100 | 100 |
| Cc1cccc(C)c1N1CN2C(=C(O)[C@H]1c1ccc(O)cc1)Nc1ccccc12 | 19 (≈ 49.3 µM) | 9.4 (≈ 24.4 µM) | 6.25 (≈ 16.2 µM) | 12.5 (≈ 32.4 µM) | 66 | 63 |
| COc1ccccc1[C@@H]1C(O)=C2Nc3ccccc3N2CN1c1cc(Cl)cc(Cl)c1 | 100 (≈ 227 µM) | 100 (≈ 227 µM) | 50 (≈ 114 µM) | 100 (≈ 227 µM) | – | – |
| O=[N+]([O-])c1ccc(N2CN3C(=C(O)[C@H]2c2ccccc2[N+](=O)[O-])Nc2ccccc23)cc1 | 50 (≈ 116 µM) | 37 (≈ 85.8 µM) | 37 (≈ 85.8 µM) | 37 (≈ 85.8 µM) | 53 | 61 |
| Cc1ccc([C@@H]2C(O)=C3Nc4ccccc4N3CN2c2c(C)cccc2C)c(N)c1C | > 100 | 75 (≈ 182 µM) | 37 (≈ 89.7 µM) | 100 (≈ 242 µM) | 64 | 73 |
| O=[N+]([O-])c1ccc(N2CN3C(=C(O)[C@H]2c2cccc([N+](=O)[O-])c2)Nc2ccccc23)cc1 | 37 (≈ 85.8 µM) | 4.7 (≈ 10.9 µM) | 3.13 (≈ 7.26 µM) | 25 (≈ 57.9 µM) | 66 | 69 |
| COc1ccccc1[C@@H]1C(O)=C2Nc3ccccc3N2CN1c1c(C)cccc1C | > 100 | 100 (≈ 250 µM) | 100 (≈ 250 µM) | 50 (≈ 125 µM) | – | – |
| COc1ccc([C@@H]2C(O)=C3Nc4ccccc4N3CN2c2cc(Cl)cc(Cl)c2)cc1OC | > 100 | > 100 | 100 (≈ 213 µM) | > 100 | – | – |
| COc1ccc(N2CN3C(=C(O)[C@H]2c2cccc(-c4ccccn4)c2)Nc2ccccc23)cc1 | > 100 | 19 (≈ 42.4 µM) | 12.5 (≈ 27.9 µM) | ≥ 100 | 66 | 56 |
| COc1ccccc1N1CN2C(=C(O)[C@H]1c1ccccc1O)Nc1ccccc12 | 75 (≈ 194 µM) | 25 (≈ 64.5 µM) | 19 (≈ 49 µM) | 50 (≈ 129 µM) | 63 | 69 |
| OC1=C2Nc3ccccc3N2CN(c2cc(Cl)cc(Cl)c2)[C@@H]1c1ccccc1Cl | > 100 | > 100 | > 100 | ≥ 100 | – | – |
| O=[N+]([O-])c1ccc([C@@H]2C(O)=C3Nc4ccccc4N3CN2c2ccc(Cl)cc2)cc1 | > 100 | > 100 | 100 (≈ 238 µM) | > 100 | – | – |
| COc1ccc(N2CN3C(=C(O)[C@H]2c2cccc(Br)c2)Nc2ccccc23)cc1 | > 100 | > 100 | > 100 | > 100 | – | – |
| COc1ccc(O)c([C@@H]2C(O)=C3Nc4ccccc4N3CN2c2ccc(C(=O)O)cc2)c1 | > 100 | > 100 | > 100 | > 100 | – | – |

— ChEMBL document CHEMBL3297722, “Design, synthesis and docking studies of some novel (R)-2-(4'-chlorophenyl)-3-(4'-nitrophenyl)-1,2,3,5-tetrahydrobenzo[4,5] imidazo [1,2-c]pyrimidin-4-ol derivatives as antitubercular agents” (Eur J Med Chem, 2014)
